From ChEMBL document CHEMBL1151848, “Aryl nucleoside H-phosphonates. Part 16: synthesis and anti-HIV-1 activity of di-aryl nucleoside phosphotriesters” (Bioorg Med Chem, 2009)

Tests used:
[1] = Chemical stability assessed as enzymatic hydrolysis half life in RPMI-1640 culture medium containing heat non-inactivated fetal bovine serum by HPLC analysis; assay type: physicochemical; details: cattle
Method in brief: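 Enzymatic hydrolysis by phosphoesterases was followed in RPMI-1640 containing heat non-inactivated FBS (RPMI/FBS 9:1, v/v).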

[2] = Chemical stability in RPMI-1640 culture medium at 2 uM up to 6 days by HPLC analysis; assay type: physicochemical; details: 144 h

| SMILES | half-life [1] | Stability [2] |
| --- | --- | --- |
| Cc1cn([C@H]2C[C@H](N=[N+]=[N-])[C@@H](COP(=O)(O)Oc3ccc(C#N)cc3)O2)c(=O)[nH]c1=O | 7.08 h | Stable |
| Cc1cn([C@H]2C[C@H](N=[N+]=[N-])[C@@H](COP(=O)(O)Oc3cccnc3)O2)c(=O)[nH]c1=O | 3.88 h | Stable |
| Cc1cn([C@H]2C[C@H](N=[N+]=[N-])[C@@H](COP(=O)(O)Oc3ccc(Br)cc3)O2)c(=O)[nH]c1=O | 7.97 h | Stable |
| Cc1cn([C@H]2C[C@H](N=[N+]=[N-])[C@@H](COP(=O)(O)Oc3ccc(Cl)cc3Cl)O2)c(=O)[nH]c1=O | 3.03 h | Stable |
| Cc1cn([C@H]2C[C@H](N=[N+]=[N-])[C@@H](COP(=O)(O)Oc3ccc(Cl)cc3)O2)c(=O)[nH]c1=O | 5.5 h | Stable |
